Compound activity (PubChem BioAssay)
This is a sample that favours compounds with a hit; in the whole collection about 1.9% have one here.
UBC13 inh = UBC13 polyubiquitin chain formation inhibitors, primary screen, biochemical, TR-FRET, uHTS; Ubiquitin-conjugating enzyme E2 N (Homo sapiens), P61088; inhibition, % at 20 µM; 330,000 compounds, 0.47% hits; AID 485273, 2010; in the data active = inhibition above about 45%, passing the limit was not always enough
SR-BI uptake up = activators of SR-BI mediated DiI-HDL uptake, primary screen, ldlA[mSR-BI] CHO cells, DiI fluorescence | 3 h; 100 = double the neutral-control signal | activation, % at 12.5 µM | 320,000 compounds, 0.096% hits;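 active = mean replicate activation of at least 60% and every replicate at or above 60%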;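 note: 0% = median plate neutral-control signal and 100% = twice that signal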
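System: LDL receptor-deficient CHO ldlA cells overexpressing murine SR-BI | Timing: 3 h uptake period with compound, 37 °C | Medium: HEPES-buffered (25 mM, pH 7.4) F12 plus 0.5% BSA | Dosing: Single-point compound dose | Signal: Bottom-read fluorescence, 550/595 nm | Read-out: Retained DiI signal reflecting DiI-HDL uptake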
Neddylation inh = inhibitors of cullin neddylation, primary screen, biochemical, TR-FRET, uHTS, NAE and Ubc12; inhibition, % at 25 µM; 360,000 compounds, 0.58% hits; AID 651699, 2012; in the data active = inhibition above about 36%
Target sequence (P61081 whole entry, looked up): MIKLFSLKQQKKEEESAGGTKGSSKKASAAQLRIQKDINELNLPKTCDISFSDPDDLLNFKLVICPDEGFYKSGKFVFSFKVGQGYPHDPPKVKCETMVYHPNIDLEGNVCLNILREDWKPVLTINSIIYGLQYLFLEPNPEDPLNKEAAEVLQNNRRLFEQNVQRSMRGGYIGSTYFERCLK
Target sequence (Q13564 whole entry, looked up): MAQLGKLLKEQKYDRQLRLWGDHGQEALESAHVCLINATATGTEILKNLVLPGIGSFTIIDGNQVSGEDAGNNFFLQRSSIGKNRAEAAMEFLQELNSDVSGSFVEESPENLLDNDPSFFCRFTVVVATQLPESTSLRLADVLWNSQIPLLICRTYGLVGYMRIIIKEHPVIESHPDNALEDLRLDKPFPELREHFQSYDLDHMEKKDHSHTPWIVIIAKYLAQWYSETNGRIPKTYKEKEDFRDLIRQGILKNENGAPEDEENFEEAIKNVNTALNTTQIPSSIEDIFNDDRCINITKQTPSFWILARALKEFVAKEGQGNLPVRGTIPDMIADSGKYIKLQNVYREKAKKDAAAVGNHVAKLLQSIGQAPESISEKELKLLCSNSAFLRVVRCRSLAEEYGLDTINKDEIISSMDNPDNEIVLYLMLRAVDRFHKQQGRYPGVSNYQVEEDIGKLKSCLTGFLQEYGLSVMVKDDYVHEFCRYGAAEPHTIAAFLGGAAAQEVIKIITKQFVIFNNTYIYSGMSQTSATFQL
SR-BI HDL uptake = inhibitors of SR-BI mediated HDL lipid uptake, primary screen, ldlA[mSR-BI] cells, fluorescence, single point | ldlA[mSR-BI] CHO cells, DiI-HDL uptake fluorescence, 3 h | inhibition, % at 12.5 µM | 320,000 compounds, 0.96% hits | AID 488896, 2010;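 active = mean replicate inhibition of at least 70% and a set share of replicates each scoring 70 or more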;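 note: 0% = median of neutral control wells and 100% = median of positive control wells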
Neddyl inh conf = blockade of NEDD8 conjugation to cullin – biochemical, TR-FRET, single concentration, confirmation | shares compounds with Neddylation inh | TR-FRET cullin neddylation biochemical assay | calls only at 25 µM | 1,800 compounds, 13% hits | AID 652217, 2013; in the data active = inhibition above about 40%;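 note: neddylation substrate is the cullin 1 ring ligase complex with SKP2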
Starred values were filed as active, the others as inactive; i = inactive; . = no result shown; + = active, no number.

SMILES	UBC13 inh	SR-BI uptake up	Neddylation inh	SR-BI HDL uptake	Neddyl inh conf
COc1cccc(C(N)c2nc(-c3csc4ccccc34)cs2)c1 (stereo not given)	.	.	-34	.	.
COc1cc(OC)c2c(-c3ccccc3)cc(=O)oc2c1C(CCN1CCN(c2ccccc2)CC1)c1ccc(N(C)C)cc1 (stereo not given)	-5	3	-4	-3	.
COc1cccc(OCCNC(=O)c2cc([N+](=O)[O-])cc([N+](=O)[O-])c2)c1	-2	10	-29	-10	.
CC(NC(=O)C12CC3CC(CC(C3)C1)C2)C(=O)N/N=C/C1=C(N2CCOCC2)C(=C\c2ccccc2)/CC1 (stereo not given)	-15	-51	33	51	.
COc1cc2c(cc1NC(=O)Cc1ccc(C)cc1)oc1ccccc12	1	-72	7	72*	.
O=C(c1cnn2c(C(F)(F)F)cc(-c3ccco3)nc12)N1CCCCCC1	-4	2	34	-2	.
Cc1ccc([N+](=O)[O-])cc1NC(=S)NC(=O)C(C)(C)C	5	-18	-23	18	.
O=C(N/N=C/c1ccccn1)c1ccccc1	-12	18	-7	-18	.
O=C(N/N=C/c1sc(N2CCOCC2)nc1-c1ccccc1)c1ccc(O)cc1	19	-59	59*	59	+
O=C(N/N=C/C=C\c1ccco1)c1ccccn1	-11	.	61*	.	i
O=C(CCNS(=O)(=O)c1ccc(F)c(F)c1)NCCN1CCOCC1	14	15	9	-15	.
COc1ccc(NC(=O)CN(C)C(=O)Cc2n[nH]c(=O)c3ccccc23)cc1	5	-2	-1	2	.
CCOc1ncccc1C(=O)Nc1cccc(S(=O)(=O)N2CCOCC2)c1	7	-18	-6	18	.
CCOC(=O)C1CCN(S(=O)(=O)c2ccc(OC)c(OC)c2)CC1	-8	-7	5	7	.
COc1cc2c(cc1OC)C(C1C(=O)CC(C)(C)CC1=O)N(C(=O)CCl)CC2 (stereo not given)	6	3	41*	-3	i
Cc1cc(C)n2nc(C(=O)N3CCCC(N4CCN(c5ccccc5C)CC4)C3)cc2n1 (stereo not given)	-3	-49	47*	49	i
O=C(CCN1C(=O)/C(=C\c2ccccc2)SC1=S)NNC(=O)c1ccccc1O	-12	-99	-34	99*	.
NC(=O)c1cnn2c(-c3cccc(C(F)(F)F)c3)ccnc12	12	21	48*	-21	i
CCCOc1c(Cl)cc(C(=O)Nc2ccc3c(c2)OCO3)cc1OCC	1	-78	5	78*	.
COc1ccc(-c2cn3cccnc3n2)cc1NS(=O)(=O)c1ccccc1	11	39	49*	-39	i
CCOC(=O)c1sc(-c2cccs2)nc1C	-2	5	46*	-5	i
CCCN(CCC)S(=O)(=O)c1ccc(C(=O)Nc2cc3oc4ccccc4c3cc2OC)cc1	2	1	45*	-1	i
O=C(Nc1cccc(S(=O)(=O)NCc2ccco2)c1)c1cccc(Cl)c1	14	-15	11	15	.
Cc1cc(C)cc(N=c2c([N+](=O)[O-])nn(-c3ccc(Cl)cc3)n2O)c1	-12	-80	-29	80*	.
CN(C)CCN(Cc1cc2cc3c(cc2[nH]c1=O)OCO3)C(=S)NCc1ccco1	3	-5	40*	5	i
SMILES	UBC13 inh	SR-BI uptake up	Neddylation inh	SR-BI HDL uptake	Neddyl inh conf
CCOc1cc(C(=O)OCc2cc(=O)n3c(C)csc3n2)ccc1OC	20	-78	-9	78*	.
CN(Cc1cnccn1)C(=O)CC1C(=O)NCCN1Cc1c(F)cccc1Cl (stereo not given)	-14	.	7	.	.
Cn1cc(-c2cccc(Cl)c2)cc(C#N)c1=O	6	12	39*	-12	i
Cc1cc(=O)[nH]c2cc(O)ccc12	4	42	.	-42	.
CCCCNc1c(-c2ccc(-c3ccc(C(C)=O)cc3)c(OC)c2)nc2cnccn12	3	-73	.	73*	.
CC(=O)c1cccc(NC(=O)c2cccc(S(=O)(=O)N3CCOCC3)c2)c1	2	.	13	.	.
CN(C)c1cccc(C(=O)NCc2ccc3c(c2)OCO3)c1	4	0	44*	0	+
Cc1cc(C)c(NC(=O)CSc2nc3ccc(NC(=O)CSc4nnnn4-c4ccccc4)cc3s2)c(C)c1	-3	-77	-6	77*	.
COC(=O)c1ccc(C(=O)OC)c(NC(=O)/C=C/C(=O)O)c1	-4	.	44*	.	i
CC(C)CNc1oc(-c2ccccc2Cl)nc1C#N	11	-10	42*	10	i
Cc1ccccc1CNS(=O)(=O)c1csc(C(N)=O)c1	-4	2	-2	-2	.
COCCNC(=O)Cn1nc(-c2ccccc2C)ccc1=O	2	4	-1	-4	.
O=C1CC2(CCN(C(=O)COc3ccc(Cl)cc3)CC2)Oc2ccccc21	1	-14	20	14	.
Cc1ccc2[nH]c(=O)c(C3=NN(C(=O)CCC(=O)O)C(c4cccs4)C3)c(-c3ccccc3)c2c1 (stereo not given)	-5	36	43*	-36	i
CN(C)S(=O)(=O)c1ccc(Cl)c(NC(=O)C2CCN(S(=O)(=O)c3cccs3)CC2)c1	1	-4	-18	4	.
Cc1ccc(/C=C/c2ccc(=O)n(Cc3ccc(F)cc3)n2)cc1	2	15	.	-15	.
CN(C(=S)NC(=O)C1CCCC1)c1ccccc1	.	.	1	.	.
COc1ccc(-c2csc(N(CC3CCCO3)C(=O)c3ccc(C)cc3)n2)cc1 (stereo not given)	4	-77	-12	77*	.
CC1CCN(c2ccccc2NC(=O)c2cc3ccccc3o2)CC1	-13	6	37*	-6	i
COc1ccc(CCNC(=O)Nc2nc(C(N)C3CCCCC3)cs2)cc1OC (stereo not given)	.	.	3	.	.
O=C(NCCc1ccc(Cl)cc1)C1CCN(C(=O)c2sccc2-n2cccc2)CC1	1	-56	-3	56	.
COc1ccc(C(=O)Nn2c(SCC(=O)NC3CCCCC3)nc3ccccc3c2=O)cc1	31	7	11	-7	.
C#CCOCCOCCOCCNc1nc(N2CCN(C(=O)[C@H]([C@@H](C)CC)n3cc([C@@H](N)CC(C)C)nn3)CC2)nc(N2CCN(C(=O)[C@H](CCCCN)n3cc([C@@H](N)C(C)CC)nn3)CC2)n1 (stereo not given in full)	37	-6	-2	14	.
O=C(N/C(=C/c1cccs1)c1nc2ccccc2[nH]1)c1ccccc1	-9	18	28	-18	.
S=c1[nH]nc(-c2cc(-c3ccccc3)n[nH]2)n1/N=C/c1ccc(Br)s1	-13	.	63*	.	.
O=[N+]([O-])c1ccc(/C=N/Nc2cc(Cl)nc(-c3ccccc3)n2)cc1	-2	-6	3	6	.
COc1ccccc1NS(=O)(=O)c1ccc(N/N=C/c2c(C)nn(-c3ccccc3)c2N2CCCC2)c([N+](=O)[O-])c1	-63	-90	-10	90*	.
